The values that follow come from ChEMBL document CHEMBL2346602, “A potent bivalent Smac mimetic (SM-1200) achieving rapid, complete, and durable tumor regression in mice” (J Med Chem, 2013).

The nature of series [1]: Elimination half life in Sprague-Dawley rat at 1 mg/kg, iv. The series is classed as ADME, organism-based. Further details: dose 1 mg/kg, route intravenous. Conditions: in vivo, read-out: beta t1/2 (converted).
Series [2] concerns MDA-MB-231. The series is described as follows: Induction of apoptosis in human MDA-MB-231 cells assessed as cIAP1 degradation at 0.3 nM after 24 hrs by Western blot analysis. The series is classed as functional, cell-based. The method in brief:
(§1)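 MDA-MB-231 cells were treated 24 h with graded concentrations. Lysates were made in Tris/NaCl/EDTA/SDS/NP-40 buffer with PMSF and protease inhibitors on ice, then run on 4−20% SDS-PAGE and blotted to PVDF. Blots were probed for cIAP1, cleaved PARP, and caspase-8, -9 and -3 (full-length and cleaved), with HRP chemiluminescent detection.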

Series [3] can be described thus: AUC in Sprague-Dawley rat at 1 mg/kg, iv. Format: ADME, organism-based. More on the design: dose 1 mg/kg, route intravenous. The settings on record: plasma.
The test system of series [4] is MDA-MB-231. The series is described as follows: Induction of apoptosis in human MDA-MB-231 cells assessed as apoptotic cells after 24 hrs by trypan blue assay. Format: functional, cell-based. The method in brief: (§2)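 MDA-MB-231 cells were exposed to graded compound concentrations for 24 h and viability scored by trypan blue exclusion. Blue or morphologically unhealthy cells counted as dead. At least 100 cells per treatment were scored, in triplicate.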

The subject of series [5] is MDA-MB-231. The experiment in a line: Induction of apoptosis in human MDA-MB-231 cells assessed as PARP cleavage after 24 hrs by Western blot analysis. Format: functional, cell-based. The method in brief: as §1
The subject of series [6] is MDA-MB-231. The series is described as follows: Induction of apoptosis in human MDA-MB-231 cells assessed as apoptotic cells at 10 nM after 24 hrs by trypan blue assay relative to control. Format: functional. The method in brief:
as §2

The test system of series [7] is MDA-MB-231. The experiment in a line: Induction of apoptosis in human MDA-MB-231 cells assessed as caspase-3 cleavage after 24 hrs by Western blot analysis. The series is classed as functional, cell-based. The method in brief:
as §1

Series [8] has as its system Rattus norvegicus. The experiment in a line: Apparent volume of distribution during terminal phase in Sprague-Dawley rat at 1 mg/kg, iv. Format: ADME, organism-based. Further details: dose 1 mg/kg, route intravenous. The settings on record: in vivo.
For series [9], the system named is MDA-MB-231. The series is described as follows: Induction of apoptosis in human MDA-MB-231 cells assessed as caspase-8 cleavage after 24 hrs by Western blot analysis. The series is classed as functional, cell-based. The method in brief: as §1
Series [10] has as its system MDA-MB-231. The experiment in a line: Antitumor activity against human MDA-MB-231 cells xenografted in nude immunodeficient mouse assessed as tumor growth inhibition at 7.5 mg/kg, iv administered every week for 4 weeks measured over 76 days. The series is classed as functional, organism-based. More on the design: dose 7.5 mg/kg. The method in brief:
(§3)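 5 × 10⁶ MDA-MB-231 cells in 50% Matrigel injected subcutaneously, one tumor per mouse. Dosing began on day 28, at mean tumor volume 100 mm³. Tumor volume and body weight were tracked. Groups were compared by t test.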

The test system of series [11] is MDA-MB-231. The series is described as follows: Antitumor activity against human MDA-MB-231 cells xenografted in nude immunodeficient mouse assessed as tumor regression at 7.5 mg/kg, iv administered every week for 4 weeks measured over 76 days. Format: functional, organism-based. More on the design: dose 7.5 mg/kg. The method in brief:
as §3

Series [12] concerns MDA-MB-231. The experiment in a line: Induction of apoptosis in human MDA-MB-231 cells xenografted in SCID mouse assessed as decrease in XIAP level at 5 mg/kg, iv after 8 to 24 hrs by Western blot analysis. Format: functional, organism-based. Further details: dose 5 mg/kg. The method in brief:
(§4)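 SCID mice carried subcutaneous dorsal MDA-MB-231 xenografts (5 × 10⁶ cells with Matrigel). At about 100 mm³, mice got a single iv dose of 5 mg/kg or vehicle. They were sacrificed at set time points, and tumor lysates were Western blotted for cIAP1, XIAP, caspase-3, PARP and cleaved PARP.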

Series [13] concerns MDA-MB-231. The series is described as follows: Induction of apoptosis in human MDA-MB-231 cells xenografted in SCID mouse assessed as PARP cleavage at 5 mg/kg, iv after 4 to 24 hrs by Western blot analysis. Format: functional, organism-based. More on the design: dose 5 mg/kg. The method in brief: as §4
The subject of series [14] is MDA-MB-231. The series is described as follows: Antitumor activity against human MDA-MB-231 cells xenografted in nude immunodeficient mouse assessed as tumor regression at 10 mg/kg/week, iv after 4 weeks relative to vehicle-treated control. The series is classed as functional. The method in brief: as §3
Series [15] can be described thus: AUC in Sprague-Dawley rat at […], iv. Format: ADME, organism-based. More on the design: dose 2.5 mg/kg, route intravenous. Conditions: plasma.
Series [16] deals with MDA-MB-231. The experiment in a line: Induction of apoptosis in human MDA-MB-231 cells assessed as cIAP1 degradation at 1 nM after 24 hrs by Western blot analysis. Format: functional, cell-based. The method in brief:
as §1

Series [17] can be described thus: Elimination half life in Sprague-Dawley rat at […], iv. Format: ADME, organism-based. Further details: dose 2.5 mg/kg, route intravenous. The settings on record: in vivo, read-out: beta t1/2 (converted).
Series [18] has as its system MDA-MB-231. The experiment in a line: Antitumor activity against human MDA-MB-231 cells xenografted in nude immunodeficient mouse assessed as tumor regression at 3 mg/kg/week, iv after 4 weeks relative to vehicle-treated control. Format: functional. The method in brief:
as §3

Series [19] deals with MDA-MB-231. The experiment in a line: Antitumor activity against human MDA-MB-231 cells xenografted in nude immunodeficient mouse assessed as tumor regression at 10 mg/kg/week, iv after 1 week relative to vehicle-treated control. Format: functional. The method in brief: as §3
The subject of a further series is Mus musculus. The experiment in a line: Toxicity in nude immunodeficient mouse xenografted with human MDA-MB-231 cells assessed as body weight change at 3 to 10 mg/kg, iv administered every week for 4 weeks measured over 76 days. Format: organism-based. More on the design: dose 3-10 mg/kg, route intravenous. Conditions: in vivo, 1824 h. The method in brief: as §3

Series [20] concerns MDA-MB-231. The series is described as follows: Induction of apoptosis in human MDA-MB-231 cells xenografted in SCID mouse assessed as cIAP1 degradation at 5 mg/kg, after 2 to 24 hrs by Western blot analysis. Format: functional, organism-based. More on the design: dose 5 mg/kg. The method in brief:
as §4

Series [21] deals with MDA-MB-231. The experiment in a line: Induction of apoptosis in human MDA-MB-231 cells xenografted in SCID mouse assessed as caspase 3 cleavage at 5 mg/kg, iv measured at 4 hrs by Western blot analysis. Further details: dose 5 mg/kg. Format: functional, organism-based. The method in brief: as §4
Series [22] deals with MDA-MB-231. The experiment in a line: Antitumor activity against human MDA-MB-231 cells xenografted in nude immunodeficient mouse assessed as tumor regression at 3 mg/kg/week, iv after 1 week relative to vehicle-treated control. Format: functional. The method in brief: as §3
Series [23] has as its system Rattus norvegicus. The experiment in a line: Apparent volume of distribution during terminal phase in Sprague-Dawley rat at […], iv. Format: ADME, organism-based. More on the design: dose 2.5 mg/kg, route intravenous. Conditions: in vivo.

Molecules are shown by their SMILES. Calls of active or inactive are those of the source. The calls are words filed in the database; no cut-off is given here.

Regarding `CN[C@@H](C)C(=O)N[C@H]1CCCC[C@H]2CC[C@@H](C(=O)N[C@@H](c3ccccc3)c3cn(CCCCc4ccc(CCCCn5cc([C@@H](NC(=O)[C@@H]6CC[C@@H]7CCCC[C@H](NC(=O)[C@H](C)NC)C(=O)N76)c6ccccc6)nn5)cc4)nn3)N2C1=O`, the half-life in [1] is 8.4 min. In addition, in the series with MDA-MB-231 [2], the result was Active. In addition, the area under the curve (AUC) in [3] was found to be 221 ng·h/mL. Also, the Activity result with MDA-MB-231 [4] was “Dose-dependent effect”; in the series on MDA-MB-231 [5], “Dose-dependent effect”; with MDA-MB-231 [6], greater than 75%; in the series on MDA-MB-231 [7] it was “Dose-dependent effect”; in the series with MDA-MB-231 [9], “Dose-dependent effect”. In addition, the Vz/F in the series with Rattus norvegicus [8] worked out at 1 L/kg.
Turning to `CC(=O)O[C@@]12CO[C@@H]1C[C@H](O)[C@@]1(C)C(=O)[C@H](O)C3=C(C)[C@@H](OC(=O)[C@H](O)[C@@H](NC(=O)OC(C)(C)C)c4ccccc4)C[C@@](O)([C@@H](OC(=O)c4ccccc4)[C@H]21)C3(C)C`, in the series with MDA-MB-231 [10], the TGI entry was “Active”. In addition, in the series with MDA-MB-231 [11], the result was inactive.
`CN[C@@H](C)C(=O)N[C@H]1CN(C(=O)Nc2ccc(NC(=O)N3CC[C@H]4CC[C@@H](C(=O)NC(c5ccccc5)c5ccccc5)N4C(=O)[C@@H](NC(=O)[C@H](C)NC)C3)cc2)CC[C@H]2CC[C@@H](C(=O)NC(c3ccccc3)c3ccccc3)N2C1=O`: the outcome in the series on MDA-MB-231 [12], in the series with MDA-MB-231 [13], in the series on MDA-MB-231 [16], in the series on MDA-MB-231 [20] and in the series on MDA-MB-231 [21] was Active. Besides, the Activity is 99% in the series with MDA-MB-231 [14]; “Dose-dependent effect” with MDA-MB-231 [4]; “Dose-dependent effect” with MDA-MB-231 [5]; greater than 75% in the series with MDA-MB-231 [6]; “Dose-dependent effect” in the series with MDA-MB-231 [7]; “Dose-dependent effect” with MDA-MB-231 [9]. Further, the Activity in the series with MDA-MB-231 [18] is listed as 93%; in the series on MDA-MB-231 [19], 88%; with Mus musculus, “Non-toxic”; in the series on MDA-MB-231 [22], 55%. Moreover, in series [15], the AUC is 3770 ng·h/mL. Further, the half-life in [17] is 4.9 h. The Vz/F in the series with Rattus norvegicus [23] amounted to 0.5 L/kg.
